Reference: ChEMBL document CHEMBL1122179, “1-(alkylamino)isochromans: hypotensives with peripheral and central activities” (J Med Chem, 1982)

What was measured:
Rattus norvegicus [1] = test: Pressor effects of intravenous phenylephrine (2.5 ug/kg) was measured in anesthetized rats at 0 min.; type: functional
Method in brief: (§1)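 Female Sprague-Dawley rats (200–300 g), anesthetized iv with α-chloralose (40 mg/kg), urethane (40 mg/kg) and pentobarbital (15 mg/kg). Carotid artery catheter for blood pressure and heart rate, jugular vein for drugs. Test agent given at 1.0 mg/kg iv in 0.1 M citric acid (1 mg/mL). Pressor responses to iv norepinephrine 0.1 μg/kg, phenylephrine 2.5 μg/kg and angiotensin I 0.1 μg/kg were taken before and 15, 30, 45 and 60 min after dosing. Mean ± SEM.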

Rattus norvegicus [2] = test: Delta BP refers to oral hypotensive activity of compound which is evaluated at 4 hr and 24 hr in restrained, normotensive conscious rats at a dose of 5 mg/kg; -9/-3; type: functional
Method in brief: (§2)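 Female Sprague-Dawley rats, normotensive, restrained in a towel. Blood pressure was read directly via chronic indwelling aortic cannulas exteriorized at the nape, before and 4 and 24 h after an oral dose suspended in carboxymethylcellulose (10 mL/kg). Values from two animals were averaged at each time; a mean change of at least 5 mmHg was taken as significant (p < 0.05).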

Rattus norvegicus [3] = test: Pressor effects of intravenous norepinephrine (0.1 ug/kg) was measured in anesthetized rats at 0 min.; type: functional; method in brief: as §1
Rattus norvegicus [4] = test: Heart rate of compound was measured in anesthetized rats at 60 min.; type: functional; method in brief: as §1
Rattus norvegicus [5] = test: Mean arterial pressure of compound was measured in anesthetized rats at 0 min.; type: functional, Artery; method in brief: as §1
Rattus norvegicus [6] = test: Pressor effects of intravenous norepinephrine (0.1 ug/kg) was measured in anesthetized rats at 60 min.; type: functional; method in brief: as §1
[7] = target: T1, Adrenergic receptor alpha-1 (Rattus norvegicus, UniProt P15823+P23944+P43140); test: Compound was tested for the inhibition of [3H]prazosin binding alpha-1-adrenergic receptor of crude rat brain membrane.
T1 sequence (P15823 whole entry): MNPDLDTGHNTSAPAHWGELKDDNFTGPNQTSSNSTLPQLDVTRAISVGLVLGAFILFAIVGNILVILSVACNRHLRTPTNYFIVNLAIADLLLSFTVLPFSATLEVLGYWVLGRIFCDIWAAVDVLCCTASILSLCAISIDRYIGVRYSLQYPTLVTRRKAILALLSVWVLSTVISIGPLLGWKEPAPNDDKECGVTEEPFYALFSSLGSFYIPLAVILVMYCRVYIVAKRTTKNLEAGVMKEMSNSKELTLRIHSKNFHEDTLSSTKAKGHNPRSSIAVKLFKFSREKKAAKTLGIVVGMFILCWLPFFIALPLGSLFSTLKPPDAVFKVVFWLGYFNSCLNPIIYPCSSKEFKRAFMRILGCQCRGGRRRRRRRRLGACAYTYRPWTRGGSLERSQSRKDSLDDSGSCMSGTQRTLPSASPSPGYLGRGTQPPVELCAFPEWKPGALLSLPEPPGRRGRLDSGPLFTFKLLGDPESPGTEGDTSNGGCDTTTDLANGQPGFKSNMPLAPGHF
T1 sequence (P23944 whole entry): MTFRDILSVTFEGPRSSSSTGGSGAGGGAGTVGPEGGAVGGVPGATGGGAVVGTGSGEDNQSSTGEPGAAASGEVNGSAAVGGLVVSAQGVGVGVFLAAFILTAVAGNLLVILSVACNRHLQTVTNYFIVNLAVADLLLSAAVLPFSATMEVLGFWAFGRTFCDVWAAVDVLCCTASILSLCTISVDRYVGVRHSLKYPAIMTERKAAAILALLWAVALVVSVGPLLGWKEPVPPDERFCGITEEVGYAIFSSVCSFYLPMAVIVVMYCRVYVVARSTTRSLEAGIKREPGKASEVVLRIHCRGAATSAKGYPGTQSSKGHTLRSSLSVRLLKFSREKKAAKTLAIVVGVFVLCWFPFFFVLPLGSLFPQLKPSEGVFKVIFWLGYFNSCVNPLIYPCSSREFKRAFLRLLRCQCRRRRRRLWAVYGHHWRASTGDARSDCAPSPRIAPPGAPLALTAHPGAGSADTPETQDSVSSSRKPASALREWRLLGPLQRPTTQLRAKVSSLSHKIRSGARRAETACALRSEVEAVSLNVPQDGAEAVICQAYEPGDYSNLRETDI
T1 sequence (P43140 whole entry): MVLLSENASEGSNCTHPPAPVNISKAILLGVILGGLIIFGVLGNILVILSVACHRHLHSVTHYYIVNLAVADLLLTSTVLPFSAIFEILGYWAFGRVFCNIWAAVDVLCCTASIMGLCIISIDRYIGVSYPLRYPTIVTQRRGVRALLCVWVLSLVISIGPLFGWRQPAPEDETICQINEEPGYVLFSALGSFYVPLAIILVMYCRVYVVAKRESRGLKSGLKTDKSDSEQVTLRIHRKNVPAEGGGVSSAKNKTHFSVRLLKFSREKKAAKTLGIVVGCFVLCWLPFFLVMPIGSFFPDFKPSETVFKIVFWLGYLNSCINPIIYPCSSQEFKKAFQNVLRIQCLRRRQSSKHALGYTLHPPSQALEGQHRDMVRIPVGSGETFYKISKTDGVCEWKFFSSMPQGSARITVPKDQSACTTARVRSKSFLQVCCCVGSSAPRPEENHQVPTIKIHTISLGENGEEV

Rattus norvegicus [8] = test: Delta BP refers to oral hypotensive activity of compound which is evaluated at 4 hr and 24 hr in restrained, normotensive conscious rats at a dose of 15 mg/kg; -20/-18; type: functional; method in brief: as §2
Rattus norvegicus [9] = test: Mean arterial pressure of compound was measured in anesthetized rats at 60 min; type: functional, Artery; method in brief: as §1

Ki [7]: 4 nM
SMILES: COc1cc2c(cc1OC)C(CCN1CCN(c3ccc(F)cc3)CC1)OCC2 (centres undefined)
Pressor response (Rattus norvegicus [1]): 48 mmHg
Delta blood pressure (Rattus norvegicus [2]): -9 mmHg
Pressor response (Rattus norvegicus [3]): 19 mmHg
HR (Rattus norvegicus [4]): 426 beats min-1
MAP (Rattus norvegicus [5]): 105 mmHg
Pressor response (Rattus norvegicus [6]): 7 mmHg
Delta blood pressure (Rattus norvegicus [8]): -20 mmHg
MAP (Rattus norvegicus [9]): 87 mmHg
